Results as given in ChEMBL document CHEMBL4732114, “Design and structural optimization of novel 2H-benzo[h]chromene derivatives that target AcrB and reverse bacterial multidrug resistance” (Eur J Med Chem, 2021).
≈ marks a conversion by molar mass, not a printed value.

Tests used:
[1] = molecular target: T1, Multidrug efflux pump subunit AcrB (Escherichia coli (strain K12)) (UniProt P31224); experiment: Inhibition of AcrB in multidrug-resistant Escherichia coli BW25113 assessed as potentiation of chloramphenicol-induced antibacterial activity by measuring chloramphenicol MIC at 8 ug/ml by checkerboard titration method (reference value: 8 ug/ml); conditions: dose 8.0 µg/ml
T1 sequence (whole entry): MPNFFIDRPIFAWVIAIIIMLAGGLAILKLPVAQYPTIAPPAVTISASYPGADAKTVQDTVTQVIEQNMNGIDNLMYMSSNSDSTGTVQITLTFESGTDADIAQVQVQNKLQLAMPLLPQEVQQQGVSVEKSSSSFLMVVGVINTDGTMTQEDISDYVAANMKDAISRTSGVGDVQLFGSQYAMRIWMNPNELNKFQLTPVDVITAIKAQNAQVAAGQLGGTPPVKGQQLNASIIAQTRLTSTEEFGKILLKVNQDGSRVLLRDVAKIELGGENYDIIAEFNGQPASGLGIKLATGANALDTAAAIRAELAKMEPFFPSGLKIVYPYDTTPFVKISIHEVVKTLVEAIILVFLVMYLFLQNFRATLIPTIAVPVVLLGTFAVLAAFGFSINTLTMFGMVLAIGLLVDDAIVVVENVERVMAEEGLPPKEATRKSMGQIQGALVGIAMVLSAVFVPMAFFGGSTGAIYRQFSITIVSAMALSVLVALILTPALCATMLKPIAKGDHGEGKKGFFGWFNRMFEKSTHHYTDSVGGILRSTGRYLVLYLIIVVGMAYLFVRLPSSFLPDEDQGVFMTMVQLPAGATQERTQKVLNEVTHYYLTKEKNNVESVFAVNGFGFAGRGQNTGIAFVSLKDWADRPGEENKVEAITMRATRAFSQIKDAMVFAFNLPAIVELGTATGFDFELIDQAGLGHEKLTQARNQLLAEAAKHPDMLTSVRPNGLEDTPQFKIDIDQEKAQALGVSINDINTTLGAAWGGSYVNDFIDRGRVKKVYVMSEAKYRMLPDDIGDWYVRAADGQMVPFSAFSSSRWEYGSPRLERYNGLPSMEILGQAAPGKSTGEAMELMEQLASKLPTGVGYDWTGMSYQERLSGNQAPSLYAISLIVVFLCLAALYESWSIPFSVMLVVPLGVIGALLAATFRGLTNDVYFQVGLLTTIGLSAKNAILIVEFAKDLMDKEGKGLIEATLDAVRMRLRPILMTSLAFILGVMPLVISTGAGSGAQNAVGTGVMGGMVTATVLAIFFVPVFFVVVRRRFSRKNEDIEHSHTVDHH

[2] = molecular target: T1, Multidrug efflux pump subunit AcrB (Escherichia coli (strain K12)); experiment: Inhibition of AcrB in multidrug-resistant Escherichia coli BW25113 assessed as potentiation of chloramphenicol-induced antibacterial activity by measuring chloramphenicol MIC at 16 ug/ml by checkerboard titration method (reference value: 8 ug/ml); conditions: dose 16.0 µg/ml
[3] = molecular target: T1, Multidrug efflux pump subunit AcrB (Escherichia coli (strain K12)); experiment: Inhibition of AcrB in multidrug-resistant Escherichia coli BW25113 assessed as potentiation of chloramphenicol-induced antibacterial activity by measuring chloramphenicol MIC at 32 ug/ml by checkerboard titration method (reference value: 8 ug/ml); conditions: dose 32.0 µg/ml
[4] = molecular target: T1, Multidrug efflux pump subunit AcrB (Escherichia coli (strain K12)); experiment: Inhibition of AcrB in multidrug-resistant Escherichia coli BW25113 assessed as potentiation of chloramphenicol-induced antibacterial activity by measuring chloramphenicol MIC at 64 ug/ml by checkerboard titration method (reference value: 8 ug/ml); conditions: dose 64.0 µg/ml
[5] = molecular target: T1, Multidrug efflux pump subunit AcrB (Escherichia coli (strain K12)); experiment: Inhibition of AcrB in multidrug-resistant Escherichia coli BW25113 assessed as potentiation of chloramphenicol-induced antibacterial activity by measuring chloramphenicol MIC at 128 ug/ml by checkerboard titration method (reference value: 8 ug/ml); conditions: dose 128.0 µg/ml
[6] = molecular target: T1, Multidrug efflux pump subunit AcrB (Escherichia coli (strain K12)); experiment: Inhibition of AcrB in multidrug-resistant Escherichia coli BW25113 assessed as potentiation of erythromycin-induced antibacterial activity by measuring erythromycin MIC at 128 ug/ml by checkerboard titration method (reference value: 64 ug/ml); conditions: dose 128.0 µg/ml
[7] = molecular target: T1, Multidrug efflux pump subunit AcrB (Escherichia coli (strain K12)); experiment: Inhibition of AcrB in multidrug-resistant Escherichia coli BW25113 assessed as potentiation of tetraphenylphosphonium-induced antibacterial activity by measuring tetraphenylphosphonium MIC at 8 ug/ml by checkerboard titration method (reference value: 1024 ug/ml); conditions: dose 8.0 µg/ml
[8] = molecular target: T1, Multidrug efflux pump subunit AcrB (Escherichia coli (strain K12)); experiment: Inhibition of AcrB in multidrug-resistant Escherichia coli BW25113 assessed as potentiation of tetraphenylphosphonium-induced antibacterial activity by measuring tetraphenylphosphonium MIC at 16 ug/ml by checkerboard titration method (reference value: 1024 ug/ml); conditions: dose 16.0 µg/ml
[9] = molecular target: T1, Multidrug efflux pump subunit AcrB (Escherichia coli (strain K12)); experiment: Inhibition of AcrB in multidrug-resistant Escherichia coli BW25113 assessed as potentiation of tetraphenylphosphonium-induced antibacterial activity by measuring tetraphenylphosphonium MIC at 32 ug/ml by checkerboard titration method (reference value: 1024 ug/ml); conditions: dose 32.0 µg/ml
[10] = molecular target: T1, Multidrug efflux pump subunit AcrB (Escherichia coli (strain K12)); experiment: Inhibition of AcrB in multidrug-resistant Escherichia coli BW25113 assessed as potentiation of tetraphenylphosphonium-induced antibacterial activity by measuring tetraphenylphosphonium MIC at 64 ug/ml by checkerboard titration method (reference value: 1024 ug/ml); conditions: dose 64.0 µg/ml
[11] = molecular target: T1, Multidrug efflux pump subunit AcrB (Escherichia coli (strain K12)); experiment: Inhibition of AcrB in multidrug-resistant Escherichia coli BW25113 assessed as potentiation of levofloxacin-induced antibacterial activity by measuring levofloxacin MIC at 32 ug/ml by checkerboard titration method (reference value: 0.06 ug/ml); conditions: dose 32.0 µg/ml
[12] = molecular target: T1, Multidrug efflux pump subunit AcrB (Escherichia coli (strain K12)); experiment: Inhibition of AcrB in multidrug-resistant Escherichia coli BW25113 assessed as potentiation of levofloxacin-induced antibacterial activity by measuring levofloxacin MIC at 64 ug/ml by checkerboard titration method (reference value: 0.06 ug/ml); conditions: dose 64.0 µg/ml
[13] = molecular target: T1, Multidrug efflux pump subunit AcrB (Escherichia coli (strain K12)); experiment: Inhibition of AcrB in multidrug-resistant Escherichia coli BW25113 assessed as potentiation of levofloxacin-induced antibacterial activity by measuring levofloxacin MIC at 128 ug/ml by checkerboard titration method (reference value: 0.06 ug/ml); conditions: dose 128.0 µg/ml
Cell membrane = experiment: Induction of outer membrane permeabilization in wild type Escherichia coli BW25113 assessed as increase in nitrocefin hydrolysis at 128 ug/ml in presence of CCCP by spectroscopic analysis; conditions: dose 128 µg/ml
In short: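 Intact E. coli were treated with 10 μM CCCP to block nitrocefin efflux, then given compound, nothing, or polymyxin B as permeabilizer control. Nitrocefin was added, and hydrolysis by periplasmic β-lactamase was followed as the rise in absorbance at 490 nm. Duplicate experiments were run on different days.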

[14] = molecular target: T1, Multidrug efflux pump subunit AcrB (Escherichia coli (strain K12)); conditions: Escherichia coli BW25113; dose 8.0 µg/ml
[15] = molecular target: T1, Multidrug efflux pump subunit AcrB (Escherichia coli (strain K12)); conditions: Escherichia coli BW25113; dose 64.0 µg/ml
[16] = molecular target: T1, Multidrug efflux pump subunit AcrB (Escherichia coli (strain K12)); conditions: Escherichia coli BW25113; dose 128.0 µg/ml

CC1(C)CC(=O)c2ccc(OCCNC3CCCC3)cc2O1
MIC [1]: 8 µg/mL | MIC [2]: 8 µg/mL | MIC [3]: 8 µg/mL | MIC [4]: 8 µg/mL | MIC [5]: 8 µg/mL | MIC [6]: 64 µg/mL | MIC [7]: 512 µg/mL | MIC [8]: 512 µg/mL | MIC [9]: 512 µg/mL | MIC [10]: 512 µg/mL | MIC [11]: 0.03 µg/mL | MIC [12]: 0.03 µg/mL | MIC [13]: 0.03 µg/mL | Activity (Cell membrane): Not Active | MIC [14]: 16 µg/mL (≈ 52.7 µM) | MIC [15]: 16 µg/mL (≈ 52.7 µM) | MIC [16]: 16 µg/mL (≈ 52.7 µM)

CC1CN(C(=O)c2cc3c(OCc4ccc(Br)cc4)cccc3c3c2CCC(C)(C)O3)CC(C)O1 (centres undefined)
MIC [1]: 8 µg/mL | MIC [2]: 8 µg/mL | MIC [3]: 8 µg/mL | MIC [4]: 8 µg/mL | MIC [5]: 8 µg/mL | MIC [6]: 32 µg/mL | MIC [7]: 1020 µg/mL | MIC [8]: 1020 µg/mL | MIC [9]: 1020 µg/mL | MIC [10]: 1020 µg/mL | MIC [11]: 0.06 µg/mL | MIC [12]: 0.06 µg/mL | MIC [13]: 0.06 µg/mL | Activity (Cell membrane): Not Active | MIC [14]: 16 µg/mL (≈ 29.7 µM) | MIC [15]: 16 µg/mL (≈ 29.7 µM) | MIC [16]: 16 µg/mL (≈ 29.7 µM)
